{
  "source": "ChEMBL document CHEMBL4325889",
  "about": "“Natural products hybrids: 3,5,4'-Trimethoxystilbene-5,6,7-trimethoxyflavone chimeric analogs as potential cytotoxic agents against diverse human cancer cells” (Eur J Med Chem, 2019)",
  "key": {"HeLa [1]": {"system": "HeLa", "test": "Induction of morphological changes in human HeLa cells assessed as nuclear fragmentation at 10 uM after 48 hrs by DAPI staining based fluorescence microscopic method", "assay_type": "functional, cell-based", "method_in_brief": "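HeLa cells exposed to 10 µM for 48 h, then stained with DAPI. Nuclear shape, size and density (bright condensed, fragmented chromatin, apoptotic bodies) examined by fluorescence microscopy under 358 nm excitation, against untreated control cells.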"}, "HeLa [2]": {"system": "HeLa", "test": "Cell cycle arrest in human HeLa cells assessed as accumulation at sub-G1 phase up to 10 uM by propidium iodide staining based flow cytometry (reference value: 6.24%)", "assay_type": "functional"}, "HeLa [3]": {"system": "HeLa", "test": "Cell cycle arrest in human HeLa cells assessed as accumulation at sub-G1 phase after 48 hrs by propidium iodide staining based flow cytometry (reference value: 4.43%)", "assay_type": "functional"}, "HeLa [4]": {"system": "HeLa", "test": "Induction of apoptosis in human HeLa cells assessed as early apoptotic cells at 2.5 uM by Annexin V-FITC/propidium iodide staining based flow cytometry (reference value: 5.7%)", "assay_type": "functional", "method_in_brief": "(§1)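 HeLa human cervical cancer cells treated with increasing concentrations or for increasing incubation times. Cells stained with annexin V-FITC and propidium iodide and analysed by FACS. Gating: early apoptotic = annexin+/PI−, late apoptotic = annexin+/PI+.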"}, "HeLa [5]": {"system": "HeLa", "test": "Induction of apoptosis in human HeLa cells assessed as necrotic cells at 2.5 uM by Annexin V-FITC/propidium iodide staining based flow cytometry (reference value: 2.2%)", "assay_type": "functional", "method_in_brief": "as §1"}, "HeLa [6]": {"system": "HeLa", "test": "Induction of apoptosis in human HeLa cells assessed as early apoptotic cells at 5 uM by Annexin V-FITC/propidium iodide staining based flow cytometry (reference value: 5.7%)", "assay_type": "functional", "method_in_brief": "as §1"}, "HeLa [7]": {"system": "HeLa", "test": "Induction of apoptosis in human HeLa cells assessed as late apoptotic cells at 5 uM by Annexin V-FITC/propidium iodide staining based flow cytometry (reference value: 6.9%)", "assay_type": "functional", "method_in_brief": "as §1"}, "HeLa [8]": {"system": "HeLa", "test": "Induction of apoptosis in human HeLa cells assessed as necrotic cells at 5 uM by Annexin V-FITC/propidium iodide staining based flow cytometry (reference value: 2.2%)", "assay_type": "functional", "method_in_brief": "as §1"}, "HeLa [9]": {"system": "HeLa", "test": "Induction of apoptosis in human HeLa cells assessed as live cells at 10 uM by Annexin V-FITC/propidium iodide staining based flow cytometry (reference value: 85.2%)", "assay_type": "functional", "method_in_brief": "as §1"}, "HeLa [10]": {"system": "HeLa", "test": "Induction of apoptosis in human HeLa cells assessed as early apoptotic cells at 10 uM by Annexin V-FITC/propidium iodide staining based flow cytometry (reference value: 5.7%)", "assay_type": "functional", "method_in_brief": "as §1"}, "HeLa [11]": {"system": "HeLa", "test": "Induction of apoptosis in human HeLa cells assessed as late apoptotic cells at 10 uM by Annexin V-FITC/propidium iodide staining based flow cytometry (reference value: 6.9%)", "assay_type": "functional", "method_in_brief": "as §1"}, "HeLa [12]": {"system": "HeLa", "test": "Induction of apoptosis in human HeLa cells assessed as live cells after 12 hrs by Annexin V-FITC/propidium iodide staining based flow cytometry (reference value: 92.9%)", "assay_type": "functional", "method_in_brief": "as §1"}, "HeLa [13]": {"system": "HeLa", "test": "Induction of apoptosis in human HeLa cells assessed as late apoptotic cells after 12 hrs by Annexin V-FITC/propidium iodide staining based flow cytometry (reference value: 3.6%)", "assay_type": "functional", "method_in_brief": "as §1"}, "HeLa [14]": {"system": "HeLa", "test": "Induction of apoptosis in human HeLa cells assessed as necrotic cells after 12 hrs by Annexin V-FITC/propidium iodide staining based flow cytometry (reference value: 0.9%)", "assay_type": "functional", "method_in_brief": "as §1"}, "HeLa [15]": {"system": "HeLa", "test": "Induction of apoptosis in human HeLa cells assessed as live cells after 24 hrs by Annexin V-FITC/propidium iodide staining based flow cytometry (reference value: 92.9%)", "assay_type": "functional", "method_in_brief": "as §1"}, "HeLa [16]": {"system": "HeLa", "test": "Induction of apoptosis in human HeLa cells assessed as late apoptotic cells after 24 hrs by Annexin V-FITC/propidium iodide staining based flow cytometry (reference value: 3.6%)", "assay_type": "functional", "method_in_brief": "as §1"}, "HeLa [17]": {"system": "HeLa", "test": "Induction of apoptosis in human HeLa cells assessed as necrotic cells after 24 hrs by Annexin V-FITC/propidium iodide staining based flow cytometry (reference value: 0.9%)", "assay_type": "functional", "method_in_brief": "as §1"}, "HeLa [18]": {"system": "HeLa", "test": "Induction of apoptosis in human HeLa cells assessed as live cells after 48 hrs by Annexin V-FITC/propidium iodide staining based flow cytometry (reference value: 92.9%)", "assay_type": "functional", "method_in_brief": "as §1"}, "HeLa [19]": {"system": "HeLa", "test": "Induction of apoptosis in human HeLa cells assessed as early apoptotic cells after 48 hrs by Annexin V-FITC/propidium iodide staining based flow cytometry (reference value: 2.6%)", "assay_type": "functional", "method_in_brief": "as §1"}, "HeLa [20]": {"system": "HeLa", "test": "Induction of apoptosis in human HeLa cells assessed as late apoptotic cells after 48 hrs by Annexin V-FITC/propidium iodide staining based flow cytometry (reference value: 3.6%)", "assay_type": "functional", "method_in_brief": "as §1"}},
  "note": "Active and inactive are the calls of the source. The rule behind the calls is not given here.",
  "data": [
    {"smiles": "COc1cc(NC(=O)c2cccc(-c3cc(=O)c4c(OC)c(OC)c(OC)cc4o3)c2)cc(OC)c1OC", "values": [
      {"measurement": "Activity", "setting": "HeLa [1]", "value": "Active"},
      {"measurement": "Activity", "setting": "HeLa [2]", "value": 19.14, "unit": "%"},
      {"measurement": "Activity", "setting": "HeLa [3]", "value": 26.61, "unit": "%"},
      {"measurement": "Activity", "setting": "HeLa [4]", "value": 11.8, "unit": "%"},
      {"measurement": "Activity", "setting": "HeLa [5]", "value": 2.4, "unit": "%"},
      {"measurement": "Activity", "setting": "HeLa [6]", "value": 21.1, "unit": "%"},
      {"measurement": "Activity", "setting": "HeLa [7]", "value": 13.8, "unit": "%"},
      {"measurement": "Activity", "setting": "HeLa [8]", "value": 5.7, "unit": "%"},
      {"measurement": "Activity", "setting": "HeLa [9]", "value": 43.7, "unit": "%"},
      {"measurement": "Activity", "setting": "HeLa [10]", "value": 22.6, "unit": "%"},
      {"measurement": "Activity", "setting": "HeLa [11]", "value": 21.2, "unit": "%"},
      {"measurement": "Activity", "setting": "HeLa [12]", "value": 89.3, "unit": "%"},
      {"measurement": "Activity", "setting": "HeLa [13]", "value": 5.5, "unit": "%"},
      {"measurement": "Activity", "setting": "HeLa [14]", "value": 1, "unit": "%"},
      {"measurement": "Activity", "setting": "HeLa [15]", "value": 80.3, "unit": "%"},
      {"measurement": "Activity", "setting": "HeLa [16]", "value": 4.4, "unit": "%"},
      {"measurement": "Activity", "setting": "HeLa [17]", "value": 1.8, "unit": "%"},
      {"measurement": "Activity", "setting": "HeLa [18]", "value": 33.2, "unit": "%"},
      {"measurement": "Activity", "setting": "HeLa [19]", "value": 24, "unit": "%"},
      {"measurement": "Activity", "setting": "HeLa [20]", "value": 39.1, "unit": "%"}
    ]}
  ]
}
